One data set has as its system Hepatitis B virus. The data set can be described thus: Antiviral activity against Hepatitis B genotype D virus infected in HepG2 2.2.15 cells assessed as inhibition of viral DNA incubated for 5 days by qPCR analysis. Particulars: HepG2 2.2.15, 120 h. The data set is classed as functional, cell-based. In short, it runs like this: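 HepG2.2.15 cells were incubated with compound for 5 days. HBV DNA was then purified from the culture supernatant and quantified by real-time PCR.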

Data set [1] is described as follows: Selectivity index, ratio of CC50 for human […] cells to EC50 for Hepatitis B virus. It is filed as toxicity. Particulars: read-out: Ratio CC50/EC50.
A short description of data set [2]: Cytotoxicity against human HepG2 2.2.15 cells assessed as reduction in cell viability incubated for 5 days by MTT assay. It is filed as cell-based. Particulars: time 5 day. In short, it runs like this: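 HepG2.2.15 cells were incubated with compound, then cell viability was measured. Mean ± SD of three independent experiments.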

Molecules are shown by their SMILES.

As for `Nc1cc(F)c(S(=O)(=O)N2CCC(O)CC2)cc1C(=O)Nc1ccc(F)c(Cl)c1`, in the data set with Hepatitis B virus, the EC50 came to 830 nM. Also, the selectivity ratio in data set [1] worked out at 22.3. For the same compound, the CC50 at 120 h in data set [2] was determined as 18.5 µM.

Consider `N#Cc1cc(NC(=O)c2cc(S(=O)(=O)N3CCC(O)CC3)c(F)cc2N)ccc1F`, for which the EC50 in the data set on Hepatitis B virus came to 1080 nM. The selectivity ratio in data set [1] is > 833. In data set [2], the CC50 at 120 h was > 900 µM.

With `Nc1cc(F)c(S(=O)(=O)N2CCC(O)CC2)cc1C(=O)Nc1cc(F)c(F)c(F)c1`, the concentration giving a half-maximal response (EC50) with Hepatitis B virus was found to be 270 nM. Besides, in data set [1], the selectivity ratio stood at 73. Also, the CC50 at 120 h in data set [2] amounted to 19.7 µM.

`O=C(Nc1cc(F)c(F)c(F)c1)c1ccc(F)c(S(=O)(=O)N2CCC(O)CC2)c1`: the EC50 in the data set with Hepatitis B virus was found to be 1040 nM. The selectivity ratio in data set [1] turned out to be 8.3. Besides, in data set [2], the CC50 at 120 h came out at 8.6 µM.

As for `Nc1cc(F)c(S(=O)(=O)N2CCC(O)CC2)cc1C(=O)Nc1cccc(F)c1`, the concentration for a half-maximal effect (EC50) in the data set on Hepatitis B virus worked out at 830 nM. Also, the selectivity ratio in data set [1] came out at 35.3. In addition, in data set [2], the half-maximal cytotoxic concentration (CC50) at 120 h worked out at 29.3 µM.

As to `Nc1cc(F)c(S(=O)(=O)N2CCC(O)CC2)cc1C(=O)Nc1ccc(C(F)(F)F)c(F)c1`, the EC50 in the data set on Hepatitis B virus was > 3300 nM. The 50% cytotoxic concentration (CC50) at 120 h in data set [2] was 5.9 µM.

`Nc1cc(F)c(S(=O)(=O)N2CCC(O)CC2)cc1C(=O)Nc1ccc(Cl)c(Cl)c1`: in the data set with Hepatitis B virus, the EC50 was 2070 nM. Besides, in data set [1], the selectivity ratio was found to be 9.9. Further, the CC50 at 120 h in data set [2] was 20.4 µM.

Take `N#Cc1cc(NC(=O)c2cc(S(=O)(=O)N3CCC(O)CC3)c(F)cc2N)ccc1Cl`: the EC50 with Hepatitis B virus is > 3300 nM. Also, the CC50 at 120 h in data set [2] is > 900 µM.
